From article PMC3987869 (Journal of medicinal chemistry, 2013)
Entries after “also recorded” stand apart in the source; their conditions may differ. Read-outs that look alike come from different tables or passages of the source.

Legend:
ABHD6 [1] = molecular target: T1, ABHD6 (Mus musculus, UniProt Q8R2Y0); details: negligible cross-reactivity with FAAH; cited from earlier work
T1 sequence (Q8R2Y0 1-336): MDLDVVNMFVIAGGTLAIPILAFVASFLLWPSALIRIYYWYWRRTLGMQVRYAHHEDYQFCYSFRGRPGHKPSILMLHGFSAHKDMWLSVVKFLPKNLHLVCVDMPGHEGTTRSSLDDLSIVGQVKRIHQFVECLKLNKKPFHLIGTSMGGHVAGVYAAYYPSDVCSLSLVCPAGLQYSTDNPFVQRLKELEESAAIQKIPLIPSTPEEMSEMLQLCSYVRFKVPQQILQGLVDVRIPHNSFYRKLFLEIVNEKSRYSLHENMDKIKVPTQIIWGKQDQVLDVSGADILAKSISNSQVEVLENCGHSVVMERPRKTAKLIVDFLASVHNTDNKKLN

[2] = test system: mouse brain membrane SH enzymes; assay type: biochemical; details: FP-Rh; for Off-targets (10 μM): 10 μM compound; for Off-targets (1 μM): 1 μM compound
How it was run: (§1)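 Mouse brain membrane fraction was prepared by Dounce homogenisation in PBS pH 7.5, a 1,400 × g spin, then a 100,000 × g pellet (45 min). Membranes at 1 mg/mL were preincubated with test compound for 30 min at 37 °C, then labelled with FP-rhodamine (1 μM final, 30 min, 37 °C). Samples were quenched in SDS-PAGE loading buffer, run on 10% SDS-PAGE and scanned for in-gel fluorescence.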

[3] = test system: Neuro2A membrane proteome; assay: click chemistry-ABPP of Neuro2A cells treated in situ with compound 2; assay type: cell-based, mouse; details: Neuro2A cells 1 hr, click with azide-Rh
[4] = molecular target: T2, Neuro2A membrane proteome (Mus musculus, UniProt Q8R2Y0); assay: as above; assay type: cell-based; details: Neuro2A cells 1 hr, click with azide-Rh
T2 sequence (Q8R2Y0 1-336): T1 sequence (Q8R2Y0 1-336)

[5] = molecular target: T3, mouse brain membrane SH enzymes (Mus musculus, UniProt O08914); assay type: biochemical; details: competitive ABPP, FP-Rh
T3 sequence (O08914 1-579): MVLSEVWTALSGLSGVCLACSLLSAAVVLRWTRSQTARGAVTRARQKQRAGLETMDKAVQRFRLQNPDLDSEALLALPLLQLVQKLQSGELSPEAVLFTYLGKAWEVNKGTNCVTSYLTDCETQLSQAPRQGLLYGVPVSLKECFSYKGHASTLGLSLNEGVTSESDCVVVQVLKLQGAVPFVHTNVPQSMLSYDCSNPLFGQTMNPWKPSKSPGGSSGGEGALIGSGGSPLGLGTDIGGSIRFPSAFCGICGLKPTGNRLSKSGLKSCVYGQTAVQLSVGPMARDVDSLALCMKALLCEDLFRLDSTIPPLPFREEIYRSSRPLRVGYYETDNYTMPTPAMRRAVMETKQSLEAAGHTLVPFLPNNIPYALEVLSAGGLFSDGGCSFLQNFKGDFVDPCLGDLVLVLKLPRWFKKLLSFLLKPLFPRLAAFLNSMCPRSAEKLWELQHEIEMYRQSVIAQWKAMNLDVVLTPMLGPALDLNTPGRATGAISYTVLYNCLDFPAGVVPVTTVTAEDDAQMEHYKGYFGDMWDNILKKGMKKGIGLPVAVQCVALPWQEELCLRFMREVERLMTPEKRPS
How it was run: as §1

ABHD6 [6] = molecular target: T1, ABHD6; assay: in situ ABHD6 inhibition in Neuro2A cells, gel-based competitive ABPP; assay type: cell-based; details: for potency and selectivity in cells: abstract statement; for fold more potent in situ compared to compound 1: versus compound 1
endogenous ABHD6 = molecular target: T4, endogenous ABHD6 (Mus musculus, UniProt Q8R2Y0); assay: gel-based competitive ABPP; assay type: biochemical; details: versus compound 1
T4 sequence (Q8R2Y0 1-336): T1 sequence (Q8R2Y0 1-336)

[7] = test system: other brain and liver SHs (CES1, FAAH); assay type: in vivo; details: mouse, i.p., 4 hr, FP-Rh gels
How it was run: (§2)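 Mice were dosed i.p. in 18:1:1 saline/ethanol/PEG40 (10 μL g-1) or by oral gavage in PEG300 (4 μL g-1). After 4 hr they were anaesthetised with isoflurane and killed by cervical dislocation. Brain and liver were Dounce-homogenised in PBS pH 7.5, and membrane fractions (100,000 × g pellet) were labelled with FP-rhodamine or HT-01 (1 μM, 30 min, 37 °C). Readout was SDS-PAGE with in-gel fluorescence.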

[8] = molecular target: T5, other brain and liver SHs (CES1, FAAH) (Mus musculus, UniProt O08914); assay type: in vivo; details: for lowest oral dose with cross-reactivity with FAAH in the brain: oral gavage
T5 sequence (O08914 1-579): T3 sequence (O08914 1-579)
How it was run: as §2

ABHD6 [9] = molecular target: T1, ABHD6; assay: in vivo ABHD6 inhibition in mouse liver, gel-based competitive ABPP; details: 4 hr; for liver ABHD6 inhibition at 1 mg kg^-1: i.p., 1 mg kg^-1, HT-01 gels
ABHD6 [10] = molecular target: T1, ABHD6; assay: in vivo ABHD6 inhibition in mouse brain, gel-based competitive ABPP; details: for brain ABHD6 inhibition: 1 mg kg^-1 (20: all doses tested, 0.1-1 mg kg^-1)
[11] = test system: other SHs detected in Neuro2A cells; assay: ABPP-SILAC of Neuro2A cells treated in situ: other serine hydrolases; assay type: cell-based, mouse; details: 3 nM, 4 hr
How it was run: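 Neuro2A cells were grown 10 passages in light or heavy (13C/15N Arg and Lys) SILAC DMEM with 10% dialyzed FCS and 2 mM L-glutamine. Heavy cells received test compound and light cells DMSO (4 hr, 37 °C). Soluble and membrane proteomes (2.0 mg/mL) were labeled with 10 μM FP-biotin (2 hr, 25 °C), mixed 1:1, avidin-enriched, trypsin-digested on bead (12 hr, 37 °C) and analysed by LC-MS/MS. Heavy/light ratios were taken from ≥3 unique peptides per enzyme.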

[12] = Table 1, mouse brain membrane proteome

Structure (SMILES): COc1ccc(-c2ccc(-c3cn(C(=O)N4CCCCC4c4ccccc4)nn3)cc2)cc1 (centres unmarked) [Compound 1]
- concentration that completely inactivates ABHD6 in living cells (ABHD6 [1]): 25 nM
- Off-targets (10 μM) [2, 12]: FAAH

Structure (SMILES): C#CCOCCCc1ccc(C2CCCCN2C(=O)n2cc(-c3ccc(-c4ccc(OC)cc4)cc3)nn2)cc1 (centres unmarked) [Compound 2]
- concentrations with limited cross-reactivity (60 kDa protein, likely FAAH) [3]: 80 to 600 nM
- lowest concentration at which the ∼35 kDa target (ABHD6) was detected [4]: 10 nM
- concentrations cross-reactive with FAAH in mouse brain proteome [5]: 0.4 to 10 µM

Structure (SMILES): COc1ccccc1-c1ccc(-c2cn(C(=O)N3CCCCC3Cc3ccccc3)nn2)cc1 (centres unmarked) [Compound 3]
- Off-targets (10 μM) [2, 12]: MGLL

Structure (SMILES): O=C(N1CCCCC1Cc1ccccc1)n1cc(-c2ccc(-c3cccc(CO)c3)cc2)nn1 (centres unmarked) [Compound 4]
- Off-targets (10 μM) [2, 12]: none

Structure (SMILES): O=C(c1ccc(-c2ccc(-c3cn(C(=O)N4CCCCC4Cc4ccccc4)nn3)cc2)cc1)N1CCCCC1 (centres unmarked) [Compound 5]
- Off-targets (10 μM) [2, 12]: none

Structure (SMILES): COc1ccccc1-c1ccc(-c2cn(C(=O)N3CCCCC3c3ccccc3)nn2)cc1 (centres unmarked) [Compound 6]
- Off-targets (10 μM) [2, 12]: FAAH, MGLL

Structure (SMILES): O=C(N1CCCCC1c1ccccc1)n1cc(-c2ccc(-c3ccccc3CO)cc2)nn1 (centres unmarked) [Compound 8]
- Off-targets (1 μM) ([2]; mouse brain SHs): none
- Off-targets (10 μM) ([2]; Table 2, mouse brain SHs): FAAH, LYPLA1, LYPLA2

Structure (SMILES): O=C(N1CCCCC1c1ccccc1)n1cc(-c2ccc(-c3cccc(CO)c3)cc2)nn1 (centres unmarked) [Compound 9, (4-(3′-(Hydroxymethyl)-[1,1′-biphenyl]-4-yl)-1H-1,2,3-triazol-1-yl)(2-phenylpiperidin-1-yl)methanone]
- potency and selectivity in cells (ABHD6 [6]): < 5 nM
- fold more potent in situ compared to compound 1 (ABHD6 [6]): ~5 fold
- fold more potent in vitro compared to compound 1 (endogenous ABHD6): ~10 fold
- inhibition of off-target carboxylesterase-1 (CES1) in vivo [7]: inhibited
- lowest oral dose with cross-reactivity with FAAH in the brain [8]: 10 mg/kg
- liver ABHD6 inhibition at 1 mg kg^-1 (ABHD6 [9]): near-complete blockade; also recorded: near-complete inactivation
- brain ABHD6 inhibition (ABHD6 [10]; i.p., 4 hr): completely inactivated; also recorded: near-complete inactivation
- Off-targets (1 μM) ([2]; mouse brain SHs): none
- Off-targets (10 μM) ([2]; Table 2, mouse brain SHs): FAAH, LYPLA1, LYPLA2
- cross-reactivity against the ∼50 other SHs (ABPP-SILAC) [11]: < 50%

Structure (SMILES): O=C(N1CCCCC1c1ccccc1)n1cc(-c2ccc(-c3ccc(CO)cc3)cc2)nn1 (centres unmarked) [Compound 10]
- Off-targets (1 μM) ([2]; mouse brain SHs): none
- Off-targets (10 μM) ([2]; Table 2, mouse brain SHs): FAAH, LYPLA1, LYPLA2

Structure (SMILES): O=C(c1cccc(-c2ccc(-c3cn(C(=O)N4CCCCC4c4ccccc4)nn3)cc2)c1)N1CCCCC1 (centres unmarked) [Compound 11, (2-Phenylpiperidin-1-yl)(4-(3′-(piperidine-1-carbonyl)-[1,1′-biphenyl]-4-yl)-1H-1,2,3-triazol-1-yl)methanone]
- fold more potent in situ compared to compound 1 (ABHD6 [6]): ~5 fold
- fold more potent in vitro compared to compound 1 (endogenous ABHD6): ~10 fold
- cross-reactivity with FAAH in brain in vivo ([8]; i.p., 1-40 mg kg^-1, 4 hr): negligible
- doses giving near-complete blockade of ABHD6 in the liver (i.p.) (ABHD6 [9]): 5 to 10 mg/kg
- dose to completely block ABHD6 in the brain (i.p.) (ABHD6 [10]; i.p., 4 hr): ~40 mg/kg
- inhibition at 20 mg/kg (ABHD6 [10]; ip, read-out: brain ABHD6 inhibition at 20 mg kg^-1): > 70%
- dose producing complete blockade of brain ABHD6 (p.o.) (ABHD6 [10]; p.o., PEG300, 4 hr): 40 mg/kg
- Off-targets (1 μM) ([2]; mouse brain SHs): none
- Off-targets (10 μM) ([2]; Table 2, mouse brain SHs): LYPLA1, LYPLA2
- cross-reactivity against the ∼50 other SHs (ABPP-SILAC) [11]: < 50%

Structure (SMILES): O=C(c1ccc(-c2ccc(-c3cn(C(=O)N4CCCCC4c4ccccc4)nn3)cc2)cc1)N1CCCCC1 (centres unmarked) [Compound 12]
- Off-targets (1 μM) ([2]; mouse brain SHs): none
- Off-targets (10 μM) ([2]; Table 2, mouse brain SHs): LYPLA1, LYPLA2

Structure (SMILES): NC(=O)c1ccc(-c2ccc(-c3cn(C(=O)N4CCCCC4c4ccccc4)nn3)cc2)cc1 (centres unmarked) [Compound 13]
- Off-targets (1 μM) ([2]; mouse brain SHs): none
- Off-targets (10 μM) ([2]; Table 2, mouse brain SHs): FAAH, LYPLA1, LYPLA2

Structure (SMILES): O=C(O)c1cccc(-c2ccc(-c3cn(C(=O)N4CCCCC4Cc4ccccc4)nn3)cc2)c1 (centres unmarked) [Compound 20, 4′-(1-(2-Benzylpiperidine-1-carbonyl)-1H-1,2,3-triazol-4-yl)-[1,1′-biphenyl]-3-carboxylic acid]
- potency and selectivity in cells (ABHD6 [6]): < 5 nM
- fold more potent in situ compared to compound 1 (ABHD6 [6]): ~5 fold
- fold more potent in vitro compared to compound 1 (endogenous ABHD6): ~10 fold
- lowest oral dose with cross-reactivity with FAAH in the brain [8]: 10 mg/kg
- liver ABHD6 inhibition at 1 mg kg^-1 (ABHD6 [9]): near-complete blockade; also recorded: near-complete inactivation
- brain ABHD6 inhibition (ABHD6 [10]; i.p., 4 hr): negligible inhibition
- Off-targets (1 μM) ([2]; mouse brain SHs): none
- Off-targets (10 μM) ([2]; Table 2, mouse brain SHs): FAAH, DAGLβ
- cross-reactivity against the ∼50 other SHs (ABPP-SILAC) [11]: < 50%

Structure (SMILES): O=C(O)c1cccc(-c2ccc(-c3cn(C(=O)N4CCCCC4c4ccccc4)nn3)cc2)c1 (centres unmarked) [Compound 21]
- Off-targets (1 μM) ([2]; mouse brain SHs): APEH, LYPLA1, and LYPLA2
- Off-targets (10 μM) ([2]; Table 2, mouse brain SHs): FAAH, APEH, LYPLA1, LYPLA2

Structure (SMILES): O=C(O)c1cccc(-c2ccc(-c3cn(C(=O)N4CCCCC4CCc4ccccc4)nn3)cc2)c1 (centres unmarked) [Compound 22]
- Off-targets (1 μM) ([2]; mouse brain SHs): none
- Off-targets (10 μM) ([2]; Table 2, mouse brain SHs): FAAH
